Consider four molecules from ChEMBL document CHEMBL5247671, “Design and Synthesis of Pyrazole-Based Macrocyclic Kinase Inhibitors Targeting BMPR2” (ACS Med Chem Lett, 2023).

As a reminder, the IC50 is the point on the concentration scale where inhibition reaches its midpoint. As a reminder, the ΔTm is the shift of the melting midpoint relative to a reference. The Kd is the equilibrium constant for the complex coming apart.

Structures are written as SMILES.

Assay [1] has as its target T1, Glycogen synthase kinase-3 beta (Homo sapiens, UniProt P49841). The assay is described as follows: Inhibition of N-terminal NanoLuc-fused full length intact GSK3B (unknown origin) transfected in HEK293T cells incubated for 2 hrs in presence of tracer K8 by NanoBRET assay. Type of assay: cell-based. Summed up: (§1)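 Cellular target engagement by NanoBRET in intact cells expressing NanoLuc-fused GSK3A or GSK3B, with EC50 values derived from tracer displacement.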
Target sequence in this assay (P49841 whole entry, the tested form may be a part): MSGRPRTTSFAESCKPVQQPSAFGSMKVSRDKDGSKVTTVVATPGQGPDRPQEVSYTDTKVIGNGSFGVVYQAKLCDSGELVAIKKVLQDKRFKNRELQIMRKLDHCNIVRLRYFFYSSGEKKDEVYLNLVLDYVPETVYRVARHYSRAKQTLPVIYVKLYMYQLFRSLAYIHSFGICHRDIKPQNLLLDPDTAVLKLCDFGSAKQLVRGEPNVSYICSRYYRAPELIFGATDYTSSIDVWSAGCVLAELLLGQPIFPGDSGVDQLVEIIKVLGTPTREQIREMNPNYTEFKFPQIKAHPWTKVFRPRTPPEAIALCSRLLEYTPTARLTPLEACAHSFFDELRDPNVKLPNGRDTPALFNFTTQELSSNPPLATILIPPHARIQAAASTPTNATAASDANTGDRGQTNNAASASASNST

For assay [2], the target named is T1, Glycogen synthase kinase-3 beta. The assay can be described thus: Inhibition of N-terminal NanoLuc-fused full length lysed GSK3B (unknown origin) transfected in HEK293T cells incubated for 2 hrs in presence of tracer K8 by NanoBRET assay. Type of assay: cell-based. Summed up:
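GSK3B NanoBRET run in the lysed mode, with cells permeabilized by digitonin to bypass compound cell penetration. EC50 values were derived from tracer displacement.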
Target sequence in this assay (P49841 whole entry, the tested form may be a part): as above

Assay [3] has as its target T2, Bone morphogenetic protein receptor type-2 (Homo sapiens) (UniProt Q13873).
T2 sequence (whole entry): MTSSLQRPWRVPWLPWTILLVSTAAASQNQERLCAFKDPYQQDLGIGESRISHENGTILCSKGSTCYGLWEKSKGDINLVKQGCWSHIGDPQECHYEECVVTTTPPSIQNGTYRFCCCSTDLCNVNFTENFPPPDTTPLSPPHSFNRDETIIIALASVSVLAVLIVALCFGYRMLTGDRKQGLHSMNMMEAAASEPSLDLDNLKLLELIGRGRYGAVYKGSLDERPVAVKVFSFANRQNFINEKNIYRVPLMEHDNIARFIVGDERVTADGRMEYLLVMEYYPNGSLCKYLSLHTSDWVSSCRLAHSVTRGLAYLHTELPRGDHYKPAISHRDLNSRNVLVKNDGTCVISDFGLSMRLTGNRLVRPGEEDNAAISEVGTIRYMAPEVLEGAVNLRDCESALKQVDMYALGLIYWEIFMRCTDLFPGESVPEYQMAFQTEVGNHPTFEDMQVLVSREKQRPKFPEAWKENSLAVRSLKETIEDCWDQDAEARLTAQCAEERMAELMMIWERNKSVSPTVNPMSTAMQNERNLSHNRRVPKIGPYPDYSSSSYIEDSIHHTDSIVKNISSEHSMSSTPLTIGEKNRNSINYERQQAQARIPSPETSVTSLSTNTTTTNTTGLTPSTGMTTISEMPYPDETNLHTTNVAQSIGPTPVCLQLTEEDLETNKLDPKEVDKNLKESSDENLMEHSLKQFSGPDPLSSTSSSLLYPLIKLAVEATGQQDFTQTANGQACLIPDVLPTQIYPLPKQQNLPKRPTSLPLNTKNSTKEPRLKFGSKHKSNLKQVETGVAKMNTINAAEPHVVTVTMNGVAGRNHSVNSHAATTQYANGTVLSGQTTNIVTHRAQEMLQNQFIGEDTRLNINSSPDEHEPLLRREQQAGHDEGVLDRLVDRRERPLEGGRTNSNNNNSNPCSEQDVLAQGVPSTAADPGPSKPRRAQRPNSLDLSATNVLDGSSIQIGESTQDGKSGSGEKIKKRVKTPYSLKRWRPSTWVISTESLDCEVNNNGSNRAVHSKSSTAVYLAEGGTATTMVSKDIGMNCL
The assay can be described thus: Binding affinity to recombinant BMPR2 (unknown origin) assessed as change in melting temperature at 10 uM by DSF assay. Summed up:
(§2)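 Differential scanning fluorimetry on an in-house panel of 90 recombinant kinases. Stabilization is read as the shift in melting temperature (ΔTm) relative to ligand-free protein. Staurosporine served as the positive control, and binding was also compared against its ΔTm.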

Assay [4] addresses T1, Glycogen synthase kinase-3 beta. The assay is described as follows: Binding affinity to recombinant GSK3B (unknown origin) assessed as change in melting temperature at 10 uM by DSF assay. Summed up:
as §2
Target sequence in this assay (P49841 whole entry, looked up, the tested form may be a part): as the sequence (P49841 whole entry, the tested form may be a part) above

For assay [5], the target named is Glycogen synthase kinase-3 alpha (Homo sapiens, UniProt P49840). The assay is described as follows: Inhibition of N-terminal NanoLuc-fused full length GSK3A (unknown origin) transfected in HEK293T cells incubated for 2 hrs in presence of tracer K8 by NanoBRET assay. Type of assay: cell-based. Summed up: as §1
On the technique in general: BRET reads energy transfer from a luciferase to a nearby fluorophore.

Assay [6] deals with T3, Bone morphogenetic protein receptor type-2 (Homo sapiens, UniProt Q13873).
T3 sequence (Q13873 whole entry): T2 sequence (whole entry)
The assay can be described thus: Inhibition of BMPR2 (174 to end residues) (unknown origin) using MBP as substrate incubated for 60 mins in presence of ATP by ADP Glo assay. Summed up: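 Enzymatic inhibition of the BMPR2 kinase was read out by ADP-Glo detection of ADP formed, and IC50 values were derived from concentration–response data.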
In general terms: In ADP-Glo the light output rises with the ADP produced.

The target in a further assay is T4, TGF-beta receptor type-1 (Homo sapiens, UniProt P36897).
T4 sequence (P36897 whole entry): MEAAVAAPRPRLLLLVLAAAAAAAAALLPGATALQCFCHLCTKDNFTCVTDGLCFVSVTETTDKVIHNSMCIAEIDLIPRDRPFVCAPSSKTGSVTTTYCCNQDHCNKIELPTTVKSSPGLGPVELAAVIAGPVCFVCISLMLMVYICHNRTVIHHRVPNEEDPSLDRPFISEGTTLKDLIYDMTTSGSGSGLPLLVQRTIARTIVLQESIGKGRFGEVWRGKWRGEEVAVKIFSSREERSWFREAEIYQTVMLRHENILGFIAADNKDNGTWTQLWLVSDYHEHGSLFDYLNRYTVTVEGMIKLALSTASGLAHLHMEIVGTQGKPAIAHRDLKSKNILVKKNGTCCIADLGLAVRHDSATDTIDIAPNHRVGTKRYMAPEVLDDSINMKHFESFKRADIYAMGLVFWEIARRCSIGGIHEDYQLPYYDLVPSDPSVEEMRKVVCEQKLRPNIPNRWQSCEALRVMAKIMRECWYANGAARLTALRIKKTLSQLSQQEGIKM
The assay is described as follows: Inhibition of ALK5 (unknown origin) assessed as dissociation constant.

Assay [7] addresses T2, Bone morphogenetic protein receptor type-2 (Homo sapiens). The assay is described as follows: Binding affinity to BMPR2 (unknown origin) assessed as change in entropy by ITC assay. Summed up:
(§3)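 Binding measured by isothermal titration calorimetry against the recombinant BMPR2 kinase domain. Thermodynamic binding parameters, including the dissociation constant, were derived from the titration data.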

Assay [8] shares this target. The assay is described as follows: Binding affinity to BMPR2 (unknown origin) assessed as change in enthalpy by ITC assay. Summed up:
as §3
(In general: In ITC the heat of successive injections is recorded.)

Assay [9] concerns the target T3, Bone morphogenetic protein receptor type-2. The assay is described as follows: Inhibition of BMPR2 (unknown origin) assessed as dissociation constant by ITC assay. Summed up: as §3
For assay [10], the system named is BMP2-inducible protein kinase (Homo sapiens). The assay is described as follows: Binding affinity to recombinant BMP2K (unknown origin) assessed as change in melting temperature at 10 uM by DSF assay.
Assay [11] has as its target T5, Serine/threonine-protein kinase 3 (Homo sapiens) (UniProt Q13188).
T5 sequence (whole entry): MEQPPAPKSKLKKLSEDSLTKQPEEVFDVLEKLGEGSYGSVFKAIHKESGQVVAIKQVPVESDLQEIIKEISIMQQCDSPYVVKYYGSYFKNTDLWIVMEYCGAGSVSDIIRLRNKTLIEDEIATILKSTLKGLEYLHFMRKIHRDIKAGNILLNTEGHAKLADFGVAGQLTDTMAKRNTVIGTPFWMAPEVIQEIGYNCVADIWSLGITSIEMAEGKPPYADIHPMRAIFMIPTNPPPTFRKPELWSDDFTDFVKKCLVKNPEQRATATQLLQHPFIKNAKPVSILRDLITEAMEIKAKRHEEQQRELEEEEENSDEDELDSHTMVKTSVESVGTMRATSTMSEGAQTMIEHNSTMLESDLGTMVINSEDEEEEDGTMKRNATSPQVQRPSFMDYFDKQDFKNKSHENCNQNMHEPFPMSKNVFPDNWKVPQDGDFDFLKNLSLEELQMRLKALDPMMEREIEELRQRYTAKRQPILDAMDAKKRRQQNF
The assay can be described thus: Binding affinity to recombinant STK3 (unknown origin) assessed as change in melting temperature at 10 uM by DSF assay. Summed up: as §2

Chain of Glycogen synthase kinase-3 alpha (P49840 whole entry, the tested form may be a part): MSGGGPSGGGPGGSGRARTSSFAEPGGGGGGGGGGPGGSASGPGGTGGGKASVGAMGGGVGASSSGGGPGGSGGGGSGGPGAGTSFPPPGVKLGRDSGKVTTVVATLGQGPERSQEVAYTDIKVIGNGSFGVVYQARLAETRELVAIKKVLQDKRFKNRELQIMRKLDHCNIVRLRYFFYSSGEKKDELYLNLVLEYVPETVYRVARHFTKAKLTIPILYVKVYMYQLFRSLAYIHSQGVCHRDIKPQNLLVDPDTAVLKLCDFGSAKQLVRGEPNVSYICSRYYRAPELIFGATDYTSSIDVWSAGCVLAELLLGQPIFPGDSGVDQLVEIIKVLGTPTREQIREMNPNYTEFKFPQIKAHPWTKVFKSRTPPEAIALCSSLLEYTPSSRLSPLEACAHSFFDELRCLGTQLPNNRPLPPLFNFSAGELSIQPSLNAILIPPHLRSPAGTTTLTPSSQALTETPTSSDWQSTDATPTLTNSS

Take `O=C1NCCCCCNc2nccc(n2)Nc2cc1[nH]n2`: the IC50 in assay [1] was more than 45000 nM; in [2], 3500 nM; in assay [5], more than 45000 nM; in assay [6], 630 nM. Besides, the ΔTm in assay [3] worked out at 4.6 °C; in assay [4], 4.9 °C.

Take `O=C1NCCc2cccc(c2)Nc2nccc(n2)Nc2cc1[nH]n2`: the ΔTm was determined as 5 °C in assay [3] and 7.2 °C in assay [4]. Besides, in assay [6], the IC50 came to 461 nM.

On to `N#CCc1ccc(Nc2nccc(Nc3cc(C4CC4)[nH]n3)n2)cc1`, for which the IC50 in [1] worked out at 3.8 nM; in [2], 1.2 nM; in [5], 4 nM; in assay [6], 36.2 nM. In addition, the ΔTm in assay [3] stood at 9.2 °C; in [4] it was 14 °C. Besides, the Kd amounted to 324 nM at TGF-beta receptor type-1 and 186 nM in [9]. Moreover, the deltaS in assay [7] is -1.97 cal/mol.K. Further, the deltaH in assay [8] was -9.61 kcal/mol.

In the case of `O=C1NCCCCCCNc2nccc(n2)Nc2cc1[nH]n2`, the ΔTm in assay [10], in assay [11] and in assay [4] was more than 5 °C throughout.
